Reference: ChEMBL document CHEMBL3576819, “Design, synthesis, biological evaluation and molecular docking studies of phenylpropanoid derivatives as potent anti-hepatitis B virus agents” (Eur J Med Chem, 2015)

Key:
[1] = system: Hepatitis B virus; assay: Antiviral activity against Hepatitis B virus infected in human HepG2.2.15 cells assessed as inhibition of HBeAg secretion at 150 uM after 3 days by ELISA; assay type: functional; details: HepG2 2.2.15, 72 h
Method in brief: (§1)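 HepG2.2.15 cells (MEM, 10% FBS, 380 µg/ml G418) seeded at 1×10^5 cells/ml, held 24 h at 37 °C, then treated with various drug concentrations; medium with drug renewed every 3 d for up to 9 d. Culture medium sampled on days 3, 6 and 9, stored at -20 °C, and assayed for secreted antigen. Lamivudine as positive control; IC50 = 50% inhibition of secretion; means of at least two experiments.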

[2] = system: Hepatitis B virus; assay: Antiviral activity against Hepatitis B virus infected in human HepG2.2.15 cells assessed as inhibition of HBsAg secretion at 150 uM after 3 days by ELISA; assay type: functional; details: HepG2 2.2.15, 72 h; method in brief: as §1
[3] = system: Hepatitis B virus; assay: Antiviral activity against Hepatitis B virus infected in human HepG2.2.15 cells assessed as cell survival at 150 uM after 9 days (reference value: 100%); assay type: functional; details: HepG2 2.2.15, 216 h
Method in brief: (§2)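 HepG2.2.15 cells (MEM, 10% FBS, 380 µg/ml G418, 37 °C, 5% CO2) seeded at 1×10^5 cells/ml, cultured 24 h, then exposed to various drug concentrations; drug-containing medium renewed every 3 d. OD read at 450 nm after 9 days; percent cell death calculated; CC50 = concentration killing 50% of cells. Means of at least two experiments.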

[4] = system: Hepatitis B virus; assay: Antiviral activity against Hepatitis B virus infected in human HepG2.2.15 cells assessed as inhibition of HBV DNA replication by real-time fluorescence quantitative PCR analysis; assay type: functional, organism-based; details: HepG2 2.2.15
[5] = system: Hepatitis B virus; assay: Antiviral activity against Hepatitis B virus infected in human HepG2.2.15 cells assessed as inhibition of HBeAg secretion by ELISA; assay type: functional, organism-based; details: HepG2 2.2.15; method in brief: as §1
[6] = system: Hepatitis B virus; assay: Antiviral activity against Hepatitis B virus infected in human HepG2.2.15 cells assessed as inhibition of HBV DNA copies per uL at 150 uM after 6 days by real-time fluorescence quantitative PCR analysis; assay type: functional; details: HepG2 2.2.15, 144 h
[7] = Selectivity index, ratio of CC50 for human HepG2.2.15 cells to IC50 for Hepatitis B virus infected in human HepG2.2.15 cells assessed as inhibition of HBeAg secretion; assay type: functional
Method in brief: (§3)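 Selectivity index computed as CC50/IC50, with CC50 from cell death of HepG2.2.15 cells after 9 days of treatment (OD 450 nm) and IC50 from 50% inhibition of HBeAg or HBsAg secretion in the same cells; medium with drug renewed every 3 d.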

[8] = system: Hepatitis B virus; assay: Antiviral activity against Hepatitis B virus infected in human HepG2.2.15 cells assessed as inhibition of HBeAg secretion at 300 uM after 9 days by ELISA; assay type: functional; details: HepG2 2.2.15, 216 h; method in brief: as §1
[9] = system: Hepatitis B virus; assay: Antiviral activity against Hepatitis B virus infected in human HepG2.2.15 cells assessed as inhibition of HBsAg secretion at 37.5 uM after 6 days by ELISA; assay type: functional; details: HepG2 2.2.15, 144 h; method in brief: as §1
[10] = Selectivity index, ratio of CC50 for human HepG2.2.15 cells to IC50 for Hepatitis B virus infected in human HepG2.2.15 cells assessed as inhibition of HBsAg secretion; assay type: functional; method in brief: as §3
[11] = system: Hepatitis B virus; assay: Antiviral activity against Hepatitis B virus infected in human HepG2.2.15 cells assessed as inhibition of HBV DNA copies per uL at 37.5 uM after 6 days by real-time fluorescence quantitative PCR analysis; assay type: functional; details: HepG2 2.2.15, 144 h
[12] = system: Hepatitis B virus; assay: Antiviral activity against Hepatitis B virus infected in human HepG2.2.15 cells assessed as inhibition of HBeAg secretion at 150 uM after 9 days by ELISA; assay type: functional; details: HepG2 2.2.15, 216 h; method in brief: as §1
[13] = system: Hepatitis B virus; assay: Antiviral activity against Hepatitis B virus infected in human HepG2.2.15 cells assessed as inhibition of HBeAg secretion at 300 uM after 6 days by ELISA; assay type: functional; details: HepG2 2.2.15, 144 h; method in brief: as §1
[14] = system: Hepatitis B virus; assay: Antiviral activity against Hepatitis B virus infected in human HepG2.2.15 cells assessed as inhibition of HBsAg secretion at 300 uM after 9 days by ELISA; assay type: functional; details: HepG2 2.2.15, 216 h; method in brief: as §1
[15] = system: Hepatitis B virus; assay: Antiviral activity against Hepatitis B virus infected in human HepG2.2.15 cells assessed as cell survival at 300 uM after 9 days (reference value: 100%); assay type: functional; details: HepG2 2.2.15, 216 h; method in brief: as §2
[16] = system: Hepatitis B virus; assay: Antiviral activity against Hepatitis B virus infected in human HepG2.2.15 cells assessed as inhibition of HBV DNA copies per uL at 75 uM after 6 days by real-time fluorescence quantitative PCR analysis; assay type: functional; details: HepG2 2.2.15, 144 h
[17] = system: Hepatitis B virus; assay: Antiviral activity against Hepatitis B virus infected in human HepG2.2.15 cells assessed as cell survival at 37.5 uM after 9 days (reference value: 100%); assay type: functional; details: HepG2 2.2.15, 216 h; method in brief: as §2
[18] = system: Hepatitis B virus; assay: Antiviral activity against Hepatitis B virus infected in human HepG2.2.15 cells assessed as inhibition of HBV DNA copies per uL at 150 uM after 3 days by real-time fluorescence quantitative PCR analysis; assay type: functional; details: HepG2 2.2.15, 72 h
[19] = system: Hepatitis B virus; assay: Antiviral activity against Hepatitis B virus infected in human HepG2.2.15 cells assessed as inhibition of HBV DNA copies per uL at 300 uM after 3 days by real-time fluorescence quantitative PCR analysis; assay type: functional; details: HepG2 2.2.15, 72 h
[20] = system: Hepatitis B virus; assay: Antiviral activity against Hepatitis B virus infected in human HepG2.2.15 cells assessed as cell survival at 75 uM after 9 days (reference value: 100%); assay type: functional; details: HepG2 2.2.15, 216 h; method in brief: as §2
[21] = system: Hepatitis B virus; assay: Antiviral activity against Hepatitis B virus infected in human HepG2.2.15 cells assessed as inhibition of HBsAg secretion at 75 uM after 9 days by ELISA; assay type: functional; details: HepG2 2.2.15, 216 h; method in brief: as §1
[22] = system: Hepatitis B virus; assay: Antiviral activity against Hepatitis B virus infected in human HepG2.2.15 cells assessed as inhibition of HBsAg secretion at 37.5 uM after 3 days by ELISA; assay type: functional; details: HepG2 2.2.15, 72 h; method in brief: as §1
[23] = system: Hepatitis B virus; assay: Antiviral activity against Hepatitis B virus infected in human HepG2.2.15 cells assessed as inhibition of HBV DNA copies per uL at 300 uM after 6 days by real-time fluorescence quantitative PCR analysis; assay type: functional; details: HepG2 2.2.15, 144 h
[24] = system: Hepatitis B virus; assay: Antiviral activity against Hepatitis B virus infected in human HepG2.2.15 cells assessed as inhibition of HBeAg secretion at 37.5 uM after 6 days by ELISA; assay type: functional; details: HepG2 2.2.15, 144 h; method in brief: as §1
[25] = system: Hepatitis B virus; assay: Antiviral activity against Hepatitis B virus infected in human HepG2.2.15 cells assessed as inhibition of HBsAg secretion at 150 uM after 9 days by ELISA; assay type: functional; details: HepG2 2.2.15, 216 h; method in brief: as §1
[26] = system: Hepatitis B virus; assay: Antiviral activity against Hepatitis B virus infected in human HepG2.2.15 cells assessed as inhibition of HBeAg secretion at 75 uM after 6 days by ELISA; assay type: functional; details: HepG2 2.2.15, 144 h; method in brief: as §1
[27] = system: Hepatitis B virus; assay: Antiviral activity against Hepatitis B virus infected in human HepG2.2.15 cells assessed as inhibition of HBsAg secretion at 75 uM after 3 days by ELISA; assay type: functional; details: HepG2 2.2.15, 72 h; method in brief: as §1
[28] = system: Hepatitis B virus; assay: Antiviral activity against Hepatitis B virus infected in human HepG2.2.15 cells assessed as inhibition of HBeAg secretion at 37.5 uM after 9 days by ELISA; assay type: functional; details: HepG2 2.2.15, 216 h; method in brief: as §1
[29] = system: Hepatitis B virus; assay: Antiviral activity against Hepatitis B virus infected in human HepG2.2.15 cells assessed as inhibition of HBV DNA copies per uL at 75 uM after 3 days by real-time fluorescence quantitative PCR analysis; assay type: functional; details: HepG2 2.2.15, 72 h

Compound	inhibition at 150 µM [1]	inhibition at 150 µM [2]	viability at 150 µM [3]	IC50 [4]	IC50 [5]	inhibition at 150 µM [6]	Ratio CC50/IC50 [7]	inhibition at 300 µM [8]	inhibition at 37.5 µM [9]	Ratio CC50/IC50 [10]	inhibition at 37.5 µM [11]	inhibition at 150 µM [12]	inhibition at 300 µM [13]	inhibition at 300 µM [14]	viability at 300 µM [15]	inhibition at 75 µM [16]	viability at 37.5 µM [17]	inhibition at 150 µM [18]	inhibition at 300 µM [19]	viability at 75 µM [20]	other results
COc1cc(/C=C/C(=O)O/N=C/c2ccco2)cc2c1OCO2	51.5%	56.3%	91.5%	140 µM	75.3 µM	42.9%	10.89	74.6%	24.9%	12.9	27.6%	65.2%	62%	77.2%	89.3%	39.4%	109%	40.7%	46.5%	95.4%	inhibition at 75 µM [21]: 57.7%; inhibition at 37.5 µM [22]: 22.3%; inhibition at 300 µM [23]: 57.4%; inhibition at 37.5 µM [24]: 30.7%; inhibition at 150 µM [25]: 67.3%; inhibition at 75 µM [26]: 37.8%; inhibition at 75 µM [27]: 38.8%; inhibition at 37.5 µM [28]: 31%; inhibition at 75 µM [29]: 29.4%
Nc1ccn([C@@H]2CS[C@H](CO)O2)c(=O)n1 [LAMIVUDINE]	23.9%	28.6%	82.4%	6.86 µM	267 µM	66.8%	2.13	4%	7.98%	2.42	38.6%	45.4%	39.9%	60.4%	75.2%	58.9%	118%	46.6%	59.5%	95.9%	inhibition at 75 µM [21]: 33.1%; inhibition at 37.5 µM [22]: 11.6%; inhibition at 300 µM [23]: 71.6%; inhibition at 37.5 µM [24]: 12.8%; inhibition at 150 µM [25]: 55.9%; inhibition at 75 µM [26]: 22.1%; inhibition at 75 µM [27]: 22%; inhibition at 37.5 µM [28]: 18.4%; inhibition at 75 µM [29]: 46%
